Measurements taken from ChEMBL document CHEMBL1140496, “Discovery of N-phenyl nicotinamides as potent inhibitors of Kdr” (Bioorg Med Chem Lett, 2007).

Key:
[1] = molecular target: T1, Vascular endothelial growth factor receptor 2 (Homo sapiens, UniProt P35968); assay: Inhibition of phosphorylated-Kdr after 30 mins
[2] = molecular target: T1, Vascular endothelial growth factor receptor 2; assay: Inhibition of unphosphorylated-Kdr after 30 mins
[3] = AUC in rat at 100 mg/kg; assay type: ADME, organism-based; design: dose 100 mg/kg; settings: plasma
HUVEC [4] = assay: Antiproliferative activity against VEGF-driven HUVEC; assay type: functional, cell-based; settings: Homo sapiens
HUVEC [5] = assay: Antiproliferative activity against bFGF-driven HUVEC; assay type: functional, cell-based; settings: Homo sapiens
[6] = Bioavailability in rat at 100 mg/kg; assay type: ADME, organism-based; settings: in vivo
A-431 = assay: Antitumor activity in A431 cells xenografted po dosed nude mouse assessed as delay in disease progression administered twice daily; assay type: functional, organism-based; settings: Homo sapiens
Procedure, shortened: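 Nude mice bearing A431 human […] epidermoid carcinoma xenografts received oral doses twice daily at 37.5, 75 or 150 mg/kg, against vehicle. Tumor size (cubic mm) was followed from about day 5 to day 23, with percent body weight also tracked. Groups were compared by p-values.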

[7] = Clearance in rat at 100 mg/kg; assay type: ADME, organism-based; design: dose 100 mg/kg; settings: in vivo

T1 sequence (P35968 whole entry): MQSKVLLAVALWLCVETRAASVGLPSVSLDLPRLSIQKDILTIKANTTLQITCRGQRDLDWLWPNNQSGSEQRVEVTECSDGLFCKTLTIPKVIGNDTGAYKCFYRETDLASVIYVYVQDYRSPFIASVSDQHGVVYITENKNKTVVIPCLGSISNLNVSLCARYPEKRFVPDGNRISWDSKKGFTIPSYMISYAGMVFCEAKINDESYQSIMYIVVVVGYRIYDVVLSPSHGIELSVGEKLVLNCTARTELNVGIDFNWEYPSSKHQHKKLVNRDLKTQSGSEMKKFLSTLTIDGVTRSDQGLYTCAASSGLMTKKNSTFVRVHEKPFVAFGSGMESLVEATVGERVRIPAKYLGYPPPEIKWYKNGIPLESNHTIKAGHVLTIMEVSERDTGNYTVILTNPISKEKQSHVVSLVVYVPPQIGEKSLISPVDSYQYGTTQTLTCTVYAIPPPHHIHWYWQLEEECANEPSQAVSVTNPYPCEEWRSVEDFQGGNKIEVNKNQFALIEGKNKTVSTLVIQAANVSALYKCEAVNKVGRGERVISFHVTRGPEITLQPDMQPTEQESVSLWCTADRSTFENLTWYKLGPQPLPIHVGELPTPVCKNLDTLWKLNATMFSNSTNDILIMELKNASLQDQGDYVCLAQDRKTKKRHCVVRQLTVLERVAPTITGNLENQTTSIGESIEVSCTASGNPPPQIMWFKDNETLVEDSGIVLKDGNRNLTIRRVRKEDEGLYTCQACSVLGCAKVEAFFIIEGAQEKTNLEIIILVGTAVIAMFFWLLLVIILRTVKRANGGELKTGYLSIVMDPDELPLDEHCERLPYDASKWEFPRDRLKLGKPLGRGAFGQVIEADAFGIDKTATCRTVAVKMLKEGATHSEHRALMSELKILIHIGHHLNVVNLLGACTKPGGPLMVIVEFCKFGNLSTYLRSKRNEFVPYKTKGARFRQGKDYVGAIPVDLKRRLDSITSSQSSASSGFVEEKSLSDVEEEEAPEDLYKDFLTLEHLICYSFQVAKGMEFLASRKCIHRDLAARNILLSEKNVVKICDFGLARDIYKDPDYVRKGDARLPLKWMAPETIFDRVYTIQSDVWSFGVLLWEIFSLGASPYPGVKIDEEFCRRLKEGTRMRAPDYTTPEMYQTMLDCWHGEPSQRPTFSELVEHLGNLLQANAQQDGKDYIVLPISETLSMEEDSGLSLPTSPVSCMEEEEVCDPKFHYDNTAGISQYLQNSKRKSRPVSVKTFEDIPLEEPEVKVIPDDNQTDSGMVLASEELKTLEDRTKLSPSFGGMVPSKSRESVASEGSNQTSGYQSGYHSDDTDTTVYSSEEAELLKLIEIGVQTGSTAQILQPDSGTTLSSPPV

Compound	Ki [1] [nM]	other results
O=C(Nc1ccc(Cl)c(Cl)c1)c1cccnc1NCc1ccncc1	17	–
O=C(Nc1ccc(Oc2ccccc2)cc1)c1cccnc1Nc1csc2ccccc12	> 20000	–
O=C(Nc1ccccc1Oc1ccccc1)c1cccnc1NCc1ccncc1	> 20000	–
O=C(Nc1ccc(OC(F)(F)F)cc1)c1cccnc1NCc1ccncc1	23	–
O=C(Nc1ccc(Cl)cc1)c1cncnc1NCc1ccncc1	140	–
O=C(Nc1cc(C(F)(F)F)cc(C(F)(F)F)c1)c1cccnc1NCc1ccncc1	8	–
O=C(Nc1ccc(Cl)cc1)c1cccnc1NCc1ccncc1	–	Ki [2]: 8 nM; AUC [3]: 20000 ng·h/mL; IC50 (HUVEC [4]): 8 nM; IC50 (HUVEC [5]): > 1000 nM; bioavailability [6]: 45%; Activity (A-431): Dose-dependent effect; clearance [7]: 73.3 mL/min/kg
O=C(Nc1ccc(C(F)(F)F)cc1)c1cccnc1NCc1ccncc1	9	–
CCc1cccc(NC(=O)c2cccnc2NCc2ccncc2)c1	106	–
O=C(Nc1ccc(Cl)c(C(F)(F)F)c1)c1cccnc1NCc1ccncc1	4	–
O=C(Nc1ccc(C2CCCCC2)cc1)c1cccnc1NCc1ccncc1	2	–
O=C(Nc1ccc(Cl)cc1)c1sccc1NCc1ccncc1	–	Ki [2]: 120 nM
CCOC(=O)c1coc(-c2cccc(NC(=O)c3cccnc3NCc3ccncc3)c2)c1	29	–
O=C(Nc1ccc(Cl)cc1)c1cc(Br)cnc1NCc1ccncc1	490	–
O=C(Nc1ccc(Oc2ccccc2)cc1)c1cccnc1NCc1ccc2c(c1)OCO2	38	–
CC(O)c1cccc(NC(=O)c2cccnc2NCc2ccncc2)c1 (configuration not stated)	> 6660	–
CN1CCN(c2ccc(NC(=O)c3cccnc3NCc3ccncc3)cc2)CC1	> 6660	–
O=C(Nc1cccc(Cl)c1)c1cccnc1NCc1ccncc1	2	IC50 (HUVEC [4]): 40 nM; IC50 (HUVEC [5]): > 1000 nM
O=C(Nc1ccc(Cl)cc1)c1ccccc1NCc1ccncc1	15	–
O=C(Nc1ccc(Cl)cc1)C1CCCCC1NCc1ccncc1 (configuration not stated)	> 10000	–
O=C(Nc1ccc(Oc2ccccc2)cc1)c1cccnc1Nc1ccc2cn[nH]c2c1	70	–
Cc1ccc(C(=O)Nc2ccc(Cl)cc2)c(NCc2ccncc2)n1	–	Ki [2]: > 10000 nM
O=C(Nc1ccc(Cl)cc1)c1ncccc1NCc1ccncc1	> 10000	–
O=C(Nc1ccc(Oc2ccccc2)cc1)c1cccnc1NCc1ccc(F)cc1	135	–
